Screening data deposited in PubChem BioAssay by several laboratories.
Hits are enriched below; roughly 3.5% of the tested compounds scored in any of these assays.
ABCG2 block – ABCG2 efflux pump inhibitors, primary screen, multiplex with ABCB1, IgMXP3 cells, flow cytometry | JC-1 efflux | inhibition, % at 6.6 µM | 190,000 tested, 0.1% active;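 active means inhibition above 80%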;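 further: 0% = DMSO and 100% = nicardipine control wells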
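Test system: ABCG2 IgMXP3 and barcoded ABCB1 CCRF-Adr cell mix; Schedule: cells with compound and JC-1, 10 min at 25 °C, rotating, no wash; Technique: flow cytometry of retained JC-1 fluorescence; Measure: % inhibition of efflux relative to nicardipine and DMSO; Controls: nicardipine high and DMSO low controls.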
MEKK3 PB1 HTS – modulators of MEKK3-MEK5 PB1 binding, primary screen, biochemical, wildtype MEKK3, multiplex bead flow cytometry, Alexa488-MEK5. Mitogen-activated protein kinase kinase kinase 3 (Homo sapiens), Q99759. bead-based flow cytometry, Alexa488-MEK5 binding to MEKK3; actives lie on both sides; 0 = blocked by unlabeled MEK5, 100 = vehicle. binding response (% of control), % at 10 µM. 290,000 tested, 1.4% active. AID 1529, 2009;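 active means binding response more than 3 SD above or below the average of its plate-row segment, actives on both sides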;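 further: Alexa488 bead fluorescence after subtracting the streptavidin-only scavenger bead signal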
MEKK2wt PB1 HTS – modulators of MEK5 binding to wildtype MEKK2, primary screen, biochemical, multiplex bead flow cytometry, Alexa488-MEK5; Alexa488-MEK5 binding to MEKK2 WT; actives lie on both sides; binding response (% of control), % at 10 µM; 290,000 tested, 1.1% active; AID 1531, 2009; in the data active means binding response below about 67% or above about 130%
ABCB1 inh – ABCB1 efflux pump inhibitors, primary screen, cell-based, multiplex, flow cytometry, ABCG2 counter-screen | ATP-dependent translocase ABCB1 (Homo sapiens), P08183 | CCRF-Adr cells, JC-1 efflux | inhibition, % at 6.6 µM | 190,000 tested, 0.067% active; in the data active means inhibition above about 40%;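 further: 0% = vehicle and 100% = reference inhibitor; higher value means more JC-1 retained so stronger ABCB1 efflux block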
WT yeast gro inh – growth inhibition of WT strain, primary screen, mitochondrial fusion inhibitor project, WT and mutant strains, chemical genetic; mitochondrial fusion phenotypic screen; inhibition, % at 10 µM; 190,000 tested, 2.1% active; in the data active means inhibition above about 58%; tested in S. cerevisiae
MEKK2mut PB1 HTS – MEK5 binding signal on mutant MEKK2 PB1, primary screen, biochemical, multiplex bead flow cytometry, Alexa488-MEK5; percent response, % at 10 µM; Alexa488-MEK5 binding to MEKK2 mutant; 290,000 tested, 0.35% active; in the data active means percent response above about 24%, passing the limit was not always enough
MEKK2wt confirm – modulators of MEK5 binding to wildtype MEKK2, confirmation, biochemical, single concentration, multiplex bead flow cytometry; shares compounds with MEKK3 PB1 HTS; AID 1892, 2009; Alexa488-MEK5 binding to MEKK2 WT; actives lie on both sides; 5,900 tested, 2.4% active; binding response (% of control), % at 10 µM; in the data active means binding response below about 16% or above about 210%; inactive means in between
MEKK2mut-MEK5 – mutant MEKK2 PB1-MEK5 binding signal retest – biochemical, single concentration, multiplex bead flow cytometry, confirmation; shares compounds with MEKK3 PB1 HTS; Alexa488-MEK5 binding to MEKK2 mutant; percent response, % at 10 µM; 5,900 tested, 2% active; AID 1893, 2009; in the data active means percent response mostly above about 71%, no sharp cut-off; inactive means mostly below about 38%;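 further: higher means compound restores mutant binding toward wildtype level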
MEKK3 confirm – MEKK3 wild-type PB1 binding to MEK5, inhibitors, confirmation, biochemical, bead multiplex flow cytometry, single concentration, wildtype; binding response (% of control), % at 10 µM; shares compounds with MEKK3 PB1 HTS; 5,900 tested, 1.8% active; Alexa488-MEK5 binding to MEKK3; active compounds read low;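 active means binding response below 72% of control, or above a set upper limit, though filed actives all read lower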;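 further: 100% = DMSO only wells and 0% = binding blocked by excess unlabeled MEK5; lower values mean stronger disruption of MEK5 binding to MEKK3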
* = called active by the depositor; . = no result given; [ ] = dose if it differs, or a comment.

SMILES	ABCG2 block	MEKK3 PB1 HTS	MEKK2wt PB1 HTS	ABCB1 inh	WT yeast gro inh	MEKK2mut PB1 HTS	MEKK2wt confirm	MEKK2mut-MEK5	MEKK3 confirm
CCN1CCN(C(=O)CN(CC)S(=O)(=O)c2ccc(F)cc2)CC1	.	105	106	.	.	3	.	.	.
CCc1ccc(NC(=O)Nc2cc(C(=O)O)ccc2N2CC3CC(C2)c2cccc(=O)n2C3)cc1 (stereo not drawn)	.	104	99	.	.	4	.	.	.
CC(NC(=O)c1ccccc1Br)c1nnc(SCC(=O)NC2=NCCS2)n1C (stereo not drawn)	.	99	98	.	.	-1	.	.	.
COc1ccc(NC(=O)CCNC(=O)c2ccco2)c(OC)c1	.	104	101	.	.	1	.	.	.
Cc1ccc(Cl)cc1NC(=S)N(Cc1cccs1)C1CCCC1	5	98	100	1	22	2	.	.	.
CC(C)c1ccc(NC(=O)NCc2cccnc2)cc1	.	102	106	.	.	8	.	.	.
O=c1[nH]n2c(=O)c3c([nH]c2c1N=Nc1cccc(Cl)c1)CCCC3	-1	48*[inhibitor]	58	0	3	4	106	7	104
CN=C(C)/C(C(=O)OC)=C(/O)c1ccc(Cl)cc1Cl	.	101	98	.	.	0	.	.	.
Cc1nnc(SCC(=O)NNC(=O)COc2ccc(Cl)cc2)n1C	.	96	101	.	.	4	.	.	.
CC1(C)Cc2ccccc2/C(=C/C(=O)N2CCCCCC2)N1	2	79*[inhibitor]	85	0	11	-9	103	3	102
CC(=O)Nc1cccc2c1C(=O)N(c1cccc(C)c1)C2=O	47	73*[inhibitor]	84	6	1	8	30	-20	53*
O=[N+]([O-])c1ccc(/C=N/Nc2ccc3ccccc3c2)o1	4	88	2.0*[inhibitor]	2	18	-2	103	1	100
COc1ccc(OC)c(NC(=O)NC2CCCCCCC2)c1	.	104	106	.	.	1	.	.	.
CC(=O)Nc1ccc(-c2sc(Nc3cccc4ccccc34)n[n+]2-c2ccccc2)cc1	.	104	159*	.	.	10	136	15	107
COc1ccc(OCC(=O)N/N=C/c2ccsc2)cc1	-10	140*	104	0	-40	0	105	8	101
COc1ccc(CNCc2cn(-c3cccc(F)c3)nc2-c2ccc(C)o2)cc1	8	101	168*	4	71*	26	172	31	109
CCOc1ccc(CSC(=N)N)cc1Cl	.	103	110	.	.	18	.	.	.
COc1cc(Cl)cc2c1Sc1ccccc1/C2=C/CCN(C)C	1	81	167*	0	29	19	154	46	108
COc1ccc(/C=N/N=C2/NC(=O)C(CC(=O)O)S2)cc1OCc1ccccc1Cl (stereo not drawn)	-6	146*	109	-1	-13	0	106	13	109
O=C(CC12CC3CC(CC(Br)(C3)C1)C2)NC1CCCC1	.	100	99	.	.	3	.	.	.
